For three molecules, MIC and Activity results are on record in ChEMBL document CHEMBL1649155, “Antimicrobial activity of curcumin against Helicobacter pylori isolates from India and during infections in mice” (2009).

In brackets after ≈: the same amount, converted by molar mass. Activity calls are given as the source filed them. The rule behind the calls is not given here.

The test system of assay [1] is Helicobacter pylori. As to the kind of experiment: Antimicrobial activity against Helicobacter pylori L1675 by agar dilution method. It counts as functional. The essentials:
(§1)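 Agar dilution on BHI agar with 5% horse serum. Isolates were grown 3 days under microaerophilic conditions and restreaked for 24 h. Cells were suspended in PBS to OD600 0.1, and 10 μl was spotted onto agar with curcumin at final 50–5 μg/ml (DMSO stock). Plain and DMSO-containing agar served as growth controls. Plates ran 5 days at 37°C microaerophilic. MIC is the lowest concentration with no visible growth.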
On the technique in general: Agar dilution tests growth on a series of plates holding different concentrations.

The subject of assay [2] is Helicobacter pylori. As to the kind of experiment: Antimicrobial activity against Helicobacter pylori ATCC 43504 by agar dilution method. It is filed as functional. The essentials: as §1
Assay [3] relates to Helicobacter pylori. As to the kind of experiment: Antimicrobial activity against Helicobacter pylori clinical isolate by agar dilution method. It counts as functional. The essentials:
as §1

The nature of assay [4]: Antimicrobial activity against Helicobacter pylori 26695 by agar dilution method. It is filed as functional.
Assay [5] relates to Helicobacter pylori. As to the kind of experiment: Antimicrobial activity against Helicobacter pylori PG139 by agar dilution method. It is filed as functional. Summed up: as §1
Assay [6] deals with Helicobacter pylori. As to the kind of experiment: Antimicrobial activity against Helicobacter pylori PG156 by agar dilution method. It counts as functional. The essentials:
as §1

Assay [7] deals with Helicobacter pylori. As to the kind of experiment: Antimicrobial activity against Helicobacter pylori PG233 by agar dilution method. It counts as functional. The essentials:
as §1

For assay [8], the system named is Helicobacter pylori. As to the kind of experiment: Antimicrobial activity against Helicobacter pylori AM1 infected in C57BL/6 mouse assessed as decreased bacterial gene vacA expression at 25 mg/kg, po administered 2 weeks post infection for 7 days measured after 1 week by PCR. It counts as functional, organism-based. Details: dose 25 mg/kg.
The subject of assay [9] is Helicobacter pylori. As to the kind of experiment: Antimicrobial activity against Helicobacter pylori SS1 infected in C57BL/6 mouse assessed as decreased bacterial gene vacA expression at 25 mg/kg, po administered 2 weeks post infection for 7 days measured after 1 week by PCR. It counts as functional, organism-based. Details: dose 25 mg/kg.
Assay [10] deals with Helicobacter pylori. As to the kind of experiment: Antimicrobial activity against Helicobacter pylori SS1 infected in C57BL/6 mouse assessed as restoration of epithelial layer of gastric tissue at 25 mg/kg, po administered 2 weeks post infection for 7 days measured after 1 week. The settings on record: Stomach. Details: dose 25 mg/kg. It counts as functional, organism-based. The essentials:
(§2)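 C57BL/6 mice were inoculated intragastrically with SS1, with PBS controls. Two weeks after the final inoculation, curcumin 25 mg/kg was fed orally for 7 consecutive days before sacrifice. Body and pyloric stomach tissue was formalin-fixed and paraffin-embedded, and 5 μm sections were stained with hematoxylin and eosin and examined at ×10 and ×20.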

Assay [11] relates to Helicobacter pylori. As to the kind of experiment: Antimicrobial activity against Helicobacter pylori SS1 infected in C57BL/6 mouse assessed as inhibition of disruption in submucosal and muscularis mucosal layer of gastric tissue at 25 mg/kg, po administered 2 weeks post infection for 7 days measured after 1 week. It is filed as functional, organism-based. On the set-up: dose 25 mg/kg. The settings on record: Stomach. Summed up: as §2

Assay [12] concerns Helicobacter pylori. As to the kind of experiment: Antimicrobial activity against Helicobacter pylori SS1 infected in C57BL/6 mouse assessed as decrease in glandular atrophy at 25 mg/kg, po administered 2 weeks post infection for 7 days measured after 1 week. It counts as functional, organism-based. Details: dose 25 mg/kg. The essentials:
as §2

The test system of assay [13] is Helicobacter pylori. As to the kind of experiment: Antimicrobial activity against Helicobacter pylori SS1 infected in C57BL/6 mouse assessed as inhibition of inflammatory cell infiltration at 25 mg/kg, po administered 2 weeks post infection for 7 days measured after 1 week. It counts as functional, organism-based. On the set-up: dose 25 mg/kg. The essentials:
as §2

Turning to `COc1cc(/C=C/C(=O)CC(=O)/C=C/c2ccc(O)c(OC)c2)ccc1O` [CURCUMIN], the MIC (commonly the lowest concentration found to suppress growth) in the assay with Helicobacter pylori [1] was found to be 50 µg/mL (≈ 136 µM); against Helicobacter pylori [2], 15 µg/mL (≈ 40.7 µM); in the assay with Helicobacter pylori [3], 5 µg/mL (≈ 13.6 µM); in assay [4], 20 µg/mL (≈ 54.3 µM); against Helicobacter pylori [5], 5 µg/mL (≈ 13.6 µM); against Helicobacter pylori [6], 30 µg/mL (≈ 81.4 µM). The molecule further registered an MIC with Helicobacter pylori [7] of 5 µg/mL (≈ 13.6 µM). Further, the result in the assay on Helicobacter pylori [8], with Helicobacter pylori [9], with Helicobacter pylori [10], in the assay on Helicobacter pylori [11], in the assay with Helicobacter pylori [12] and in the assay on Helicobacter pylori [13] was Active.
On to `CC[C@H]1OC(=O)[C@H](C)[C@@H](O[C@H]2C[C@@](C)(OC)[C@@H](O)[C@H](C)O2)[C@H](C)[C@@H](O[C@@H]2O[C@H](C)C[C@H](N(C)C)[C@H]2O)[C@](C)(OC)C[C@@H](C)C(=O)[C@H](C)[C@@H](O)[C@]1(C)O` [CLARITHROMYCIN], for which the MIC in the assay with Helicobacter pylori [2] and in the assay on Helicobacter pylori [3] was 0.02 µg/mL (≈ 0.0267 µM) throughout.
`CC1(C)S[C@@H]2[C@H](NC(=O)[C@H](N)c3ccc(O)cc3)C(=O)N2[C@H]1C(=O)O` [AMOXICILLIN]: the MIC with Helicobacter pylori [2] and in the assay on Helicobacter pylori [3] was 0.03 µg/mL (≈ 0.0821 µM) each time.
